Test results: article PMC2673089 (Journal of pharmaceutical sciences, 2008)

Assays:
[1] = biological target: T1, rat CYP3A1 (Rattus norvegicus, UniProt P04800); assay: Metabolism by recombinant rat CYP3A1 Supersomes; format: in vitro ADME
T1 sequence (P04800 1-504): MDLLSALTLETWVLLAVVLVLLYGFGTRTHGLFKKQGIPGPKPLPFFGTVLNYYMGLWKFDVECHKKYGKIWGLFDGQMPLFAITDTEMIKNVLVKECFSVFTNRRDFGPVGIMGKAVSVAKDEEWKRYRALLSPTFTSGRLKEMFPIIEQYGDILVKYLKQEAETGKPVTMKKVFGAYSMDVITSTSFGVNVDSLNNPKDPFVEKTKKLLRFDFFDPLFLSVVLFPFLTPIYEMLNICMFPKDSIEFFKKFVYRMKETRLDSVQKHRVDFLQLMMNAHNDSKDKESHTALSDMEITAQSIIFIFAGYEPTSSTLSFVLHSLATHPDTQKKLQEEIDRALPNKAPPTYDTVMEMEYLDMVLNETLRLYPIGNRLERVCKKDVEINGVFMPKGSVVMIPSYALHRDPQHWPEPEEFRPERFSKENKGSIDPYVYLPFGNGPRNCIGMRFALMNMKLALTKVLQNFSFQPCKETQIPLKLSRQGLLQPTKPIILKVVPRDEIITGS

[2] = biological target: human CYP2C19 (Homo sapiens, UniProt P33261); assay: Metabolism by recombinant human CYP2C19 Supersomes; format: in vitro ADME
[3] = test system: extracellular levels of DA in the nucleus accumbens (NAc); assay: Intracerebral microdialysis of NAc dopamine; format: in vivo, Sprague–Dawley rats; settings: for maximal increase of DA: NAc dialysate; for time DA levels remained significantly elevated above basal: post hoc p < 0.05
Procedure, shortened: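 CMA/12 probe (2 mm) was perfused with aCSF at 1 μL/min. Dialysate was collected over 10-min periods to 360 min. DA by HPLC-ECD, as % of mean of four basal samples. Repeated-measures ANOVA, Dunnett vs time zero.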

[4] = biological target: SERT; settings: read-out: SERT Ki; mean ± SEM; cited from earlier work
[5] = biological target: DAT; settings: read-out: DAT Ki; mean ± SEM; cited from earlier work
[6] = test system: pooled human liver microsomes; assay: Metabolism in pooled human liver microsomes; format: in vitro ADME

Chain of human CYP2C19 (P33261 whole entry): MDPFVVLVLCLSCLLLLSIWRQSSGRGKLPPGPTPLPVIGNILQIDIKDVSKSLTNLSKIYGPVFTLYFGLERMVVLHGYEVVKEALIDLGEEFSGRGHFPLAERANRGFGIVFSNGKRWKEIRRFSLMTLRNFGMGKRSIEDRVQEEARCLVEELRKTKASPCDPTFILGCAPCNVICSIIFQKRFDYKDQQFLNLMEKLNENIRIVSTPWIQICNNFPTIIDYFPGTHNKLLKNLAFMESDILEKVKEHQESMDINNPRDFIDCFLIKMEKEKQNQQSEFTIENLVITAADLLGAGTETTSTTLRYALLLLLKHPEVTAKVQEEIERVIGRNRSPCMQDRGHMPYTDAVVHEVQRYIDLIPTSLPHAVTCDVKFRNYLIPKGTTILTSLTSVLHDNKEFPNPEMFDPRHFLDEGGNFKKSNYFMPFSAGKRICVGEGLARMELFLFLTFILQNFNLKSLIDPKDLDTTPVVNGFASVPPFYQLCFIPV

SMILES: CC(C)[C@@H](N)CN1C2CCC1CC(OC(c1ccc(F)cc1)c1ccc(F)cc1)C2 (stereo partly drawn) [GA2-50, N-((R)-2″-amino-3″-methyl-n-butyl)-3α-[(bis-4′-fluorophenyl)methoxy]tropane]
- Intrinsic Clearance ([1]; Rat CYP 3A1 50 pmol/mL, 4 μM): 0.09 ± 0.02 (c,d) microliters per minute per picomole of P450
- Substrate disappearance after 60 min incubation vs control ([1]; rat CYP3A1, 10 μM, 50 pmol/mL P450, p < 0.05): statistically significant disappearance
- Intrinsic Clearance ([2]; Human CYP 2C19 50 pmol/mL, 4 μM): 0.10 ± 0.01 (c) microliters per minute per picomole of P450
- Substrate disappearance after 60 min incubation vs control ([2]; human CYP2C19, 10 μM, 50 pmol/mL P450, p < 0.05): statistically significant disappearance
- maximal DA elevation relative to basal ([3]; 5 mg/kg i.v.): 1.6 fold
- time of maximal DA increase postdose ([3]; 5 mg/kg i.v.): 20 min
- maximal increase of DA ([3]; 5 mg/kg i.v.): 159 % of the basal values
- time DA levels remained significantly elevated above basal ([3]; 5 mg/kg i.v.): up to 1 h
- maximal DA elevation relative to basal ([3]; 10 mg/kg i.v.): 2.7 fold
- time of maximal DA increase postdose ([3]; 10 mg/kg i.v.): 30 min
- maximal increase of DA ([3]; 10 mg/kg i.v.): 274 % of the basal values
- time DA levels remained significantly elevated above basal ([3]; 10 mg/kg i.v., whole 6 h experiment): ≥ 6 h
- effect on cocaine-induced DA elevation ([3]; GA2-50 + cocaine, 5 mg/kg of each i.v., simultaneous administration): did not have significant effect on the DA elevation induced by cocaine
- Ki [4]: 3.87 ± 0.135 µM
- Ki [5]: 0.0564 ± 0.0096 µM
- Intrinsic Clearance ([6]; Pooled HLM 0.8 mg/mL, 4 μM, mean ± SD n = 3): 3.17 ± 1.18 microliters per minute per milligram of protein
- Intrinsic clearance, fold lower than 4′,4″-diCl BZT ([6]; pooled human liver microsomes, comparator values ref 26): 4.0 fold
